This note sets out measurements from ChEMBL document CHEMBL5030548, “Blockade of GRTH/DDX25 Phosphorylation by Cyclic Peptides Provides an Avenue for Developing a Nonhormonal Male Contraceptive” (J Med Chem, 2021).

pIC50: −log10 of the molar value. Activity calls are given as the source filed them. No cut-off for these calls is given here. Where a SMILES comes first, the peptide text is derived from it. [ ]: non-standard residue; d: D form. The star is where a group is joined. FITC = O=C1OC2(c3ccc(O)cc3Oc3cc(O)ccc32)c2ccc(NC(=S)*)cc21; 2Nal = N[C@@H](Cc1ccc2ccccc2c1)C(=O)O; AEEA = NCCOCCOCC(=O)O

Data set [1] can be described thus: Drug uptake in nucleus of African green monkey COS-1 cells assessed as compound accumulation in nucleus at 20 uM incubated for 4 hrs in presence of FITC-labelled peptide by DAPI staining based inverted phase contrast fluorescence microscope analysis. In kind it is ADME, subcellular. The conditions noted are these: chlorocebus aethiops, cos-1, 4 h. In outline:
(§1)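 Stable GRTH-expressing COS-1 cells grown overnight on coverslips, then given 20 μM FITC-tagged peptide for 4 h. After PBS wash they were fixed in 50% then 100% methanol, 1 min each, and mounted with DAPI. Green signal in cytoplasm and nucleus was viewed by inverted fluorescence microscopy.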

Data set [2] is filed under the species Mus musculus. As to the kind of experiment: Inhibition of GRTH phosphorylation in mouse seminiferous tubule of testis assessed as reduction in pGRTH protein level at 100 uM measured after 16 hrs by western blot analysis. It counts as tissue-based. In outline: (§2)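 Seminiferous tubules from adult mice (90 days old) in medium 199, 4 h, then 100 μM peptide for 16 h. Lysates were blotted with phospho-specific GRTH antibody. pGRTH band normalized to β-actin and compared with untreated tubules; n = 3.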

Data set [3] in a line: Drug uptake in mouse seminiferous tubule of testis at 100 uM incubated for 16 hrs by immunofluorescence microscopic analysis. The settings on record: in vitro. In kind it is ADME, tissue-based. In outline: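 Seminiferous tubules from decapsulated testes of 90-day-old mice were segmented and placed in medium 199. After 4 h, 100 μM FITC-tagged peptide was added for 16 h. Tubules were PBS-washed, mounted with antifade and imaged by fluorescence microscopy.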

A short description of data set [4]: Drug uptake in cytoplasm of African green monkey COS-1 cells assessed as compound accumulation in cytoplasm at 20 uM incubated for 4 hrs in presence of FITC-labelled peptide by DAPI staining based inverted phase contrast fluorescence microscope analysis. In kind it is ADME, subcellular. The settings on record: chlorocebus aethiops, cos-1, 4 h. In outline:
as §1

Data set [5] relates to COS-1. The experiment in a line: Inhibition of GRTH phosphorylation (unknown origin) expressed in COS-1 cells assessed as reduction in pGRTH protein level at 5 to 100 uM measured after 16 hrs by western blot analysis. It counts as cell-based. The conditions noted are these: Homo sapiens, dose 5-100 µM. In outline:
(§3)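 COS-1 cells stably expressing human GRTH-V5-His at ~90% confluence. Peptides dissolved in water and given at 5, 20, 60 or 100 μM for 16 h, or at 100 μM for 4, 8, 16 or 24 h. 30 μg protein per sample was blotted with a rabbit phospho-T239-specific GRTH antibody. 61 kDa pGRTH band normalized to β-actin; three independent experiments; ANOVA with Tukey test.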

Data set [6] relates to COS-1. As to the kind of experiment: Inhibition of PKA-induced GRTH phosphorylation (unknown origin) expressed in COS-1 cells at 100 uM stimulated with PKA for 24 hrs followed by peptide addition and incubated overnight by Western blot analysis. In kind it is cell-based. The conditions noted are these: Homo sapiens. In outline: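 Stable GRTH COS-1 cells at 0.3 × 10^6/well were transfected with PKAα catalytic subunit plasmid (3 μg/well), or with empty plasmid, and grown 24 h. Peptide was then added at 100 μM overnight at 37 °C. pGRTH was detected by western blot with phospho-specific antibody (1:1000) and normalized to β-actin; three experiments.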

Data set [7] has as its system COS-1. The experiment in a line: Cytotoxicity against African green monkey COS-1 cell assessed as reduction in cell viability incubated for 24 hrs by CellTiter 96 non-radioactive cell proliferation assay. It counts as cell-based. The conditions noted are these: Chlorocebus aethiops, COS-1, 24 h. The method in brief: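 COS-1 cells stably expressing human GRTH, seeded at 0.01 × 10^6/well and left 16 h. Peptides at 10, 50, 100, 250 and 500 μM for 24 h at 37 °C with 5% CO2. Tetrazolium dye was then added for 4 h, reaction stopped, absorbance read at 570 nm. Viability taken as % of control OD; IC50 by linear regression of dose–response.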

Data set [8] concerns COS-1. The experiment in a line: Binding affinity to mCherry labelled GRTH (unknown origin) expressed in COS-1 cells assessed as increase in fluorescence intensity of donor peptide FITC in bleached region at 15 uM followed by acceptor photobleaching measured after 16 hrs by inverted microscope based live cell imaging analysis. The conditions noted are these: Homo sapiens. In outline: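 COS-1 cells carrying an mCherry-human GRTH fusion, in glass-bottom dishes, exposed to 15 μM FITC-labelled peptide for 16 h, then imaged live. mCherry was excited at 561 nm and FITC at 488 nm (emission 500–550 nm). ROIs were bleached in the acceptor channel at 514 nm, 100% power, 10 iterations. FRET efficiency E% = 100 × (FITC postbleach − FITC prebleach)/FITC postbleach.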

Data set [9] relates to COS-1. As to the kind of experiment: Binding affinity to GRTH (unknown origin) expressed in COS-1 cell lysate assessed as thermostabilization of protein at 40 uM incubated for 16 hrs followed by heating at 40 to 70 degree C for 3 mins by CETSA based western blot analysis. It counts as subcellular. The settings on record: Homo sapiens. The method in brief:
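Lysate of COS-1 cells stably carrying human GRTH-V5-His, made with protease/phosphatase inhibitor and cleared by centrifugation, then diluted in lysis buffer. Peptide added to 40 μM and rotated 16 h at 4 °C. Aliquots were heated 3 min at 40–70 °C and cooled 3 min at room temperature, then spun. Soluble non-phospho GRTH was read by western blot; 40 °C sample served as reference; n = 3.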
Background: Immunoblotting shows a protein as a band on a membrane.

For data set [10], the system named is COS-1. The experiment in a line: Inhibition of GRTH phosphorylation (unknown origin) expressed in COS-1 cells assessed as reduction in pGRTH protein level at 100 uM measured after 8 to 16 hrs by western blot analysis. The conditions noted are these: Homo sapiens, time 8-16 hrs. It counts as cell-based. The method in brief:
as §3

The test system of data set [11] is COS-1. The experiment in a line: Inhibition of GRTH phosphorylation (unknown origin) expressed in COS-1 cells assessed as reduction in pGRTH protein level at 100 uM measured after 24 hrs by western blot analysis. In kind it is cell-based. The settings on record: Homo sapiens. In outline:
as §3

Data set [12] concerns COS-1. As to the kind of experiment: Inhibition of GRTH phosphorylation (unknown origin) expressed in COS-1 cells assessed as reduction in pGRTH protein level measured after 16 hrs by western blot analysis. It counts as cell-based. The settings on record: Homo sapiens. The method in brief: as §3
For data set [13], the species on record is Mus musculus. The experiment in a line: Inhibition of GRTH phosphorylation in mouse seminiferous tubule of testis assessed as reduction in pGRTH protein level at 100 uM measured after 16 hrs by western blot analysis relative to control. In kind it is tissue-based. The method in brief:
as §2

For data set [14], the system named is COS-1. As to the kind of experiment: Inhibition of GRTH phosphorylation (unknown origin) expressed in COS-1 cells assessed as reduction in pGRTH protein level at 100 uM measured after 16 to 24 hrs by western blot analysis. In kind it is cell-based. The settings on record: Homo sapiens, time 16-24 hrs. The method in brief:
as §3

For `N=C(N)NCCC[C@H](NC(=O)CNC(=O)[C@H](Cc1ccc2ccccc2c1)NC(=O)[C@@H](N)Cc1ccccc1)C(=O)N[C@@H](CCCNC(=N)N)C(=O)N[C@@H](CCCNC(=N)N)C(=O)N[C@@H](CCCCNC(=S)Nc1ccc2c(c1)C(=O)OC21c2ccc(O)cc2Oc2cc(O)ccc21)C(=O)NCCOCCOCC(=O)O` (H-F[2Nal]GRRRK(FITC)[AEEA]-OH), the Drug uptake entry in [1] was “Not Active”; in data set [3] it was “Active”; in data set [4], “Not Active”. The inhibition entry in the data set listed under Mus musculus [2] and in the data set with COS-1 [5] was “inactive” throughout.
On to `N=C(N)NCCC[C@@H]1NC(=O)CNC(=O)[C@H](Cc2ccc3ccccc3c2)NC(=O)[C@H](Cc2ccccc2)NC(=O)COCCOCCNC(=O)[C@H](CCCCNC(=S)Nc2ccc3c(c2)C(=O)OC32c3ccc(O)cc3Oc3cc(O)ccc32)NC(=O)[C@H](CCCNC(=N)N)NC(=O)[C@H](CCCNC(=N)N)NC1=O` (cyclo([2Nal]GRRRK(FITC)[AEEA]F)), for which the inhibition entry in the data set with COS-1 [6], in the data set with COS-1 [10] and with COS-1 [11] was “Active” each time. For the same compound, the Drug uptake result in [1], in data set [3] and in [4] was “Active” throughout. Moreover, the pIC50 in the data set with COS-1 [7] was 3.51. The result with COS-1 [8] and in the data set on COS-1 [9] was Active. The inhibition entry with COS-1 [12] is “Dose-Dependent Effect”.
Regarding `N=C(N)NCCC[C@@H]1NC(=O)CNC(=O)[C@H](Cc2ccc3ccccc3c2)NC(=O)[C@H](Cc2ccccc2)NC(=O)COCCOCCNC(=O)[C@@H](CCCCNC(=S)Nc2ccc3c(c2)C(=O)OC32c3ccc(O)cc3Oc3cc(O)ccc32)NC(=O)[C@H](CCCNC(=N)N)NC(=O)[C@H](CCCNC(=N)N)NC1=O` (cyclo([2Nal]GRRR[dK](FITC)[AEEA]F)), the inhibition result in the data set with COS-1 [6] and in the data set with COS-1 [10] was “Active” in each case. The Drug uptake entry in data set [1], in [3] and in data set [4] was “Active” each time. In the data set with COS-1 [7], the pIC50 was 3.48. Also, the outcome with COS-1 [8] and with COS-1 [9] was Active. Besides, the inhibition result in the data set with COS-1 [11] was “inactive”. Besides, the inhibition entry in the data set on COS-1 [12] was “Dose-Dependent Effect”; in the data set listed under Mus musculus [13], 60%.
In the case of `N=C(N)NCCC[C@@H]1NC(=O)CNC(=O)[C@H](Cc2ccc3ccccc3c2)NC(=O)[C@H](Cc2ccccc2)NC(=O)COCCOCCNC(=O)CNC(=O)[C@H](CCCNC(=N)N)NC(=O)[C@H](CCCNC(=N)N)NC1=O` (cyclo([2Nal]GRRRG[AEEA]F)), the pIC50 in the data set on COS-1 [7] is 3.41. Besides, the inhibition entry in the data set with COS-1 [14] and in the data set on COS-1 [11] was “Active” throughout. The inhibition result in the data set with COS-1 [12] is “Dose-Dependent Effect”.
With `O=C(O)CC[C@@H]1NC(=O)CNC(=O)[C@H](Cc2ccc3ccccc3c2)NC(=O)[C@H](Cc2ccccc2)NC(=O)COCCOCCNC(=O)[C@H](CCCCNC(=S)Nc2ccc3c(c2)C(=O)OC32c3ccc(O)cc3Oc3cc(O)ccc32)NC(=O)[C@H](CCC(=O)O)NC(=O)[C@H](CCC(=O)O)NC1=O` (cyclo([2Nal]GEEEK(FITC)[AEEA]F)), the inhibition result with COS-1 [6], in the data set listed under Mus musculus [2] and in the data set on COS-1 [5] was “inactive” throughout. Moreover, the Drug uptake result in data set [1], in data set [3] and in data set [4] was “Active” in each case. Besides, the result in the data set on COS-1 [8] and with COS-1 [9] was inactive.
Take `N=C(N)NCCC[C@@H]1NC(=O)CNC(=O)CNC(=O)CNC(=O)COCCOCCNC(=O)[C@H](CCCCNC(=S)Nc2ccc3c(c2)C(=O)OC32c3ccc(O)cc3Oc3cc(O)ccc32)NC(=O)[C@H](CCCNC(=N)N)NC(=O)[C@H](CCCNC(=N)N)NC1=O` (cyclo([AEEA]GGGRRRK(FITC))): the Drug uptake result in data set [1], in data set [3] and in [4] was “Active” throughout. Also, the inhibition result in the data set filed under Mus musculus [2] and in the data set on COS-1 [5] was “inactive” throughout.

One may read the inhibition as the percentage by which the read-out fell short of the control. For orientation: pIC50 means the negative decadic logarithm of the IC50, by convention in mol/L.
